Sampled rows, rich in hits. Any-hit rate of the full collection: about 1.9%.
SUMO HTRF inh – SUMOylation inhibition. P63279. HTRF SUMOylation assay, SAE1/SAE2 + UBC9, in vitro. inhibition, % at 35 µM. 290,000 compounds, 0.36% hits. AID 2006; in the data active means inhibition above about 50%, passing the limit was not always enough
Target sequence (P63279 whole entry, looked up): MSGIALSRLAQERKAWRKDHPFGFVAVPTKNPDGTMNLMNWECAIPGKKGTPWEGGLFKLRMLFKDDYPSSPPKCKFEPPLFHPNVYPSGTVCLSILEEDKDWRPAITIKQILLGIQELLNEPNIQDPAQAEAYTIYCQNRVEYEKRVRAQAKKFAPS
IMP-1 inh-1 – blocks Pseudomonas aeruginosa IMP-1 metallo-beta-lactamase. purified IMP-1, nitrocefin hydrolysis, epi-absorbance fluorescence. 290,000 compounds, 0.45% hits. inhibition, % at 5.6 µM;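 active means inhibition above the mean plus 3 SD of all compounds in the same screening run, cut at about 4.5% in these data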
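System: Purified recombinant IMP-1 metallo-beta-lactamase enzyme | Measured by: Fluorescence quenching readout, ex 480/em 530 nm | Replication: Singlicate | Incubation: 15 min preincubation plus 25 min reaction at 25 °C | Evaluation: Percent inhibition from optical density relative to buffer-blank wells | Benchmarks: DMSO with and without IMP-1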
pCIP destab – p/CIP protein destabilization; F442A p/CIP-EGFP cells, EGFP fluorescence, 16 h; 290,000 compounds, 0.01% hits; decrease of EGFP signal, % at 10 µM; Q05BA5;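 active means EGFP signal decrease of at least 30% at 10 µM or well 3 SD below plate mean, unless failing retest; inactive means the rest, including hits failing retest or dose response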
T cell modulator – T cell immune modulators affecting CD8 T cell-vesicle binding. 2C CD8+ T cell-vesicle binding, flow cytometry; stronger effect = lower value. response (vesicle binding), % at 7 µM. 330,000 compounds, 0.068% hits. AID 2052;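 active means response, share of CD8 T cells binding vesicles, and their 90th percentile fluorescence all below set limits, cut at about 80% in these data, passing the limit was not always enough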;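 further: values below 100% mean blocked vesicle binding to the CD8+ T cells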
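Incubation: binding step 1.5 h, 37 °C, antibody labelling 20 min, ice; system: murine 2C transgenic CD8+ T lymphocytes; technique: cytometric PE anti-B7-1 and Alexa647 anti-CD8 signals after 1% paraformaldehyde fixation; also added: QL9-charged Drosophila Ld/ICAM-1/B7-1 vesicles; control set: naked versus QL9-loaded vesicles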
VIM-2 inhibitor – blocks Pseudomonas aeruginosa VIM-2 metallo-beta-lactamase; purified VIM-2, nitrocefin hydrolysis, epi-absorbance fluorescence; inhibition, % at 5.6 µM; 290,000 compounds, 0.89% hits;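 active means inhibition above the mean of all tested compounds plus 3 SD, cutoff set per screening run, cut at about 7.5% in these data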;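 further: red hydrolysis product quenches plate fluorescence so inhibitors raise well fluorescence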
CTSL1 counter – cathepsin L1 inhibition, PFM18AAP counter-screen. 300,000 compounds, 0.49% hits. inhibition, % at 5.96 µM. recombinant F. hepatica cathepsin L1, Z-Leu-Arg-MCA fluorescence;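 active means inhibition above the mean of all tested compounds plus 3 SD, set per screening campaign, cut at about 17% in these data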
IMP-1 inh-2 – IMP-1 inhibition, counter-screen for VIM-2 inhibitors | inhibition, % at 5.6 µM | shares compounds with VIM-2 inhibitor | 1,300 tested, under 10 active | purified IMP-1, nitrocefin hydrolysis, epi-absorbance fluorescence; call rule not given here
VIM-2 FRET ctr – inhibits VIM-2 in FRET assay to exclude epi-absorbance artifacts | shares compounds with VIM-2 inhibitor | purified VIM-2, CCF2 FRET substrate hydrolysis | inhibition, % at 5.6 µM | 1,300 compounds, 23% hits;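 active means inhibition above the mean of all tested compounds plus 3 SD, cut at about 19% in these data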
TEM-1 inh – blocks E. coli TEM-1 beta-lactamase in VIM-2 selectivity screen | shares compounds with VIM-2 inhibitor | Purified TEM-1, nitrocefin hydrolysis, epi-absorbance fluorescence | inhibition, % at 5.6 µM | 1,300 compounds, 3% hits;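 active means inhibition above that campaign's mean inhibition plus 3 SD, cut at about 0.46% in these data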
Target sequence (P62593 whole entry, looked up): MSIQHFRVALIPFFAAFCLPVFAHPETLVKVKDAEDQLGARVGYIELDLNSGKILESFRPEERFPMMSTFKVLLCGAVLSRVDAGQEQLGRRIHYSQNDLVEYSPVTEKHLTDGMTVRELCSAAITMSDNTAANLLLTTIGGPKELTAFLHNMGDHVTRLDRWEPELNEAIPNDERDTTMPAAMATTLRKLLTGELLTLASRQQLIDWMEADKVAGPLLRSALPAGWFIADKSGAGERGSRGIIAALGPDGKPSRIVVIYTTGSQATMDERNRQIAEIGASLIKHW
VIM-2 confirm 2 – confirmation of P. aeruginosa VIM-2 metallo-beta-lactamase inhibitors; shares compounds with VIM-2 inhibitor; inhibition, % at 5.6 µM; 1,300 compounds, 96% hits; purified VIM-2, nitrocefin hydrolysis, epi-absorbance; AID 2187;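 active means inhibition of the VIM-2 beta-lactamase enzyme above about 11% from the earlier first-round screen, limit read from the data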
Of the large screens only hits and unclear results are named; the others gave an inactive call (follow-up assays come after a bar, where shown).

Cc1c(C)c2ccc(OCC(=O)Nc3cccnc3)c(C)c2oc1=O	VIM-2 inhibitor 12.3 | IMP-1 inh-2 inactive | VIM-2 FRET ctr inactive | TEM-1 inh inactive | VIM-2 confirm 2 20.9
CN(CCC#N)C(=O)c1cc2c(Cl)nc3ccccc3c2s1	VIM-2 inhibitor 20.2 | IMP-1 inh-2 inactive | VIM-2 FRET ctr inactive | TEM-1 inh inactive | VIM-2 confirm 2 25.3
COc1ccc(C2C(C(=O)c3cccs3)=C(O)C(=O)N2c2nnc(C)s2)cc1OC (stereo not given)	VIM-2 inhibitor 26.9 | IMP-1 inh-2 inactive | VIM-2 FRET ctr inactive | TEM-1 inh 5.5 | VIM-2 confirm 2 8.8
CCN(CC)CCCNC(=O)c1cc2nc3c(c(C(F)(F)F)n2n1)CCc1ccccc1-3	VIM-2 inhibitor 13 | IMP-1 inh-2 inactive | VIM-2 FRET ctr inactive | TEM-1 inh inactive | VIM-2 confirm 2 15
CCCCCCOc1ccc(N2C(=O)CC(SCCN)C2=O)cc1 (stereo not given)	VIM-2 inhibitor 15.1 | IMP-1 inh-2 inactive | VIM-2 FRET ctr inactive | TEM-1 inh inactive | VIM-2 confirm 2 inactive
CCSc1nncn1/N=C/c1ccc(OC)c(OC)c1	VIM-2 inhibitor 23.9 | IMP-1 inh-2 inactive | VIM-2 FRET ctr inactive | TEM-1 inh inactive | VIM-2 confirm 2 41.3
Cc1cc(=O)n2c3ccccc3n(CC(O)CN3CCC(C)CC3)c2c1C#N (stereo not given)	none (no result: T cell modulator, CTSL1 counter)
CCOc1cc2c(cc1/C=C/C(=O)O)OC(C)C2 (stereo not given)	none
CC12CCC(c3c(C(=O)O)nn(-c4ccccc4)c31)C2(C)C (stereo not given)	VIM-2 inhibitor 13.6 | IMP-1 inh-2 inactive | VIM-2 FRET ctr 26.4 | TEM-1 inh inactive | VIM-2 confirm 2 17.8
Cc1[nH][nH]c(=O)c1C(c1ccc(-c2cccc(Cl)c2)o1)c1c(C)[nH][nH]c1=O	none
COC(=O)CSc1nc(N)c(C#N)c(-c2ccco2)c1C#N	none
COc1cc(CNc2ccccc2)c([N+](=O)[O-])cc1OC	none
O=C(c1cc(Cl)nc2ccccc12)N1CCN(S(=O)(=O)c2cccc(C(F)(F)F)c2)CC1	none (no result: SUMO HTRF inh, IMP-1 inh-1, pCIP destab, VIM-2 inhibitor)
O=C(CCN=C1NS(=O)(=O)c2ccccc21)NCc1ccccc1F	none (no result: SUMO HTRF inh, IMP-1 inh-1, pCIP destab, VIM-2 inhibitor, CTSL1 counter)
CN(CCCNC(=O)c1cccn2c(=O)c3ccccc3nc12)Cc1ccccc1	VIM-2 inhibitor 22.0 | IMP-1 inh-2 inactive | VIM-2 FRET ctr inactive | TEM-1 inh inactive | VIM-2 confirm 2 44.8
S=c1[nH]nc(C2CC2)n1Cc1ccco1	VIM-2 inhibitor 25.4 | IMP-1 inh-2 inactive | VIM-2 FRET ctr 56.0 | TEM-1 inh inactive | VIM-2 confirm 2 35.6
CN1CCN(CC(=O)Nc2cc(N(C)C)nc3ccccc23)CC1	VIM-2 inhibitor 18.6 | IMP-1 inh-2 inactive | VIM-2 FRET ctr inactive | TEM-1 inh inactive | VIM-2 confirm 2 38.2
CCCc1cc(=O)oc2c3c(cc(OCC(=O)N[C@@H](C)C(=O)O)c12)OC(C)(C)CC3	VIM-2 inhibitor 17.5 | IMP-1 inh-2 inactive | VIM-2 FRET ctr 40.6 | TEM-1 inh inactive | VIM-2 confirm 2 24.4
CS(=O)(=O)N1CCN(c2ccc(NC(=O)c3ccc(-c4ccc(Cl)cc4)o3)cc2)CC1	none
Cc1oc(S(=O)(=O)N2CCCCC2)cc1NC(=O)Nc1ccc(F)cc1	none
Cc1ccc(-c2nn3c(C)nnc3c3ccccc23)cc1S(=O)(=O)NC(C)(C)CO	VIM-2 inhibitor 22 | IMP-1 inh-2 inactive | VIM-2 FRET ctr inactive | TEM-1 inh inactive | VIM-2 confirm 2 37
CN(CC(=O)Nc1ccccc1Br)C(=O)CCSc1ccc(F)cc1	none (no result: SUMO HTRF inh, IMP-1 inh-1, pCIP destab, VIM-2 inhibitor)
